Assay results reported in ChEMBL document CHEMBL5046221, “Identification of Pyrimidine-Based Lead Compounds for Understudied Kinases Implicated in Driving Neurodegeneration” (J Med Chem, 2022).

How the values were obtained:
[1] = molecular target: T1, Serine/threonine-protein kinase 17A (Homo sapiens, UniProt Q9UEE5); assay: Displacement of tracer K9 from NLuc fused DRAK1 (unknown origin) expressed in HEK293 cells by NanoBRET assay; type: cell-based
T1 sequence (Q9UEE5 whole entry): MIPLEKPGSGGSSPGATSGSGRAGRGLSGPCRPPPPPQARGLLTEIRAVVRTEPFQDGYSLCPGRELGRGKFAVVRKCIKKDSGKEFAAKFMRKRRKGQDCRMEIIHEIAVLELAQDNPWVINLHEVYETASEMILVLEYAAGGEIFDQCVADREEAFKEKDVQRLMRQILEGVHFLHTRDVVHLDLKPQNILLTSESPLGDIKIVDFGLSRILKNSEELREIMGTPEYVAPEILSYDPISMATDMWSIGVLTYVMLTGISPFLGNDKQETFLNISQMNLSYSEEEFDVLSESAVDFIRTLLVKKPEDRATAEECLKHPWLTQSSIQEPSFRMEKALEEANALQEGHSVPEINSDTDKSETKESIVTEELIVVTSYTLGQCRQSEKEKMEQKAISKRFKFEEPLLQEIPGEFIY

[2] = molecular target: MAP/microtubule affinity-regulating kinase 3 (Homo sapiens, UniProt P27448); assay: Displacement of tracer K9 from NLuc fused MARK3 (unknown origin) expressed in HEK293 cells by NanoBRET assay; type: cell-based
[3] = molecular target: T2, MAP/microtubule affinity-regulating kinase 4 (Homo sapiens, UniProt Q96L34); assay: Displacement of tracer K5 from NLuc fused MARK4 (unknown origin) expressed in HEK293 cells by NanoBRET assay; type: cell-based
T2 sequence (Q96L34 whole entry): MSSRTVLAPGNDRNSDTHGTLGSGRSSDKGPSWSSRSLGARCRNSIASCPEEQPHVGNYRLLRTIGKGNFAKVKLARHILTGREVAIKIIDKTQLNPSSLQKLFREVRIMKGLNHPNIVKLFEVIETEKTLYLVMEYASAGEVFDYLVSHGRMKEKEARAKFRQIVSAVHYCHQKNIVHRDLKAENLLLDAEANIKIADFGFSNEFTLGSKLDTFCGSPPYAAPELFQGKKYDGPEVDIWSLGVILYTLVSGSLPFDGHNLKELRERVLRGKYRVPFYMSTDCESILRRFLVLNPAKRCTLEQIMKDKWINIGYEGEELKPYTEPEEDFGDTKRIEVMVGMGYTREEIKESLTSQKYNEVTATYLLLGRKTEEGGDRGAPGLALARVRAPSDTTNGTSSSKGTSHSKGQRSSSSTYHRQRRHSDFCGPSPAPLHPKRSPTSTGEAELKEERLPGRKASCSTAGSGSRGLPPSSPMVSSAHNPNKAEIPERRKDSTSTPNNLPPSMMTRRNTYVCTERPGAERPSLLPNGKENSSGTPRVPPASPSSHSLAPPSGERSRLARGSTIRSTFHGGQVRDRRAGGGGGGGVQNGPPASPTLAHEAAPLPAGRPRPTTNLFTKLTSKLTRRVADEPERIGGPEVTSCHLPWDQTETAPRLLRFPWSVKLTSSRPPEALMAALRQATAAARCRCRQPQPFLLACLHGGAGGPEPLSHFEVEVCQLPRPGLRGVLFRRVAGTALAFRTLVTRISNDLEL

[4] = molecular target: T3, Serine/threonine-protein kinase TBK1 (Homo sapiens, UniProt Q9UHD2); assay: Displacement of tracer K5 from NLuc fused TBK1 (unknown origin) expressed in HEK293 cells by NanoBRET assay; type: cell-based
T3 sequence (Q9UHD2 whole entry): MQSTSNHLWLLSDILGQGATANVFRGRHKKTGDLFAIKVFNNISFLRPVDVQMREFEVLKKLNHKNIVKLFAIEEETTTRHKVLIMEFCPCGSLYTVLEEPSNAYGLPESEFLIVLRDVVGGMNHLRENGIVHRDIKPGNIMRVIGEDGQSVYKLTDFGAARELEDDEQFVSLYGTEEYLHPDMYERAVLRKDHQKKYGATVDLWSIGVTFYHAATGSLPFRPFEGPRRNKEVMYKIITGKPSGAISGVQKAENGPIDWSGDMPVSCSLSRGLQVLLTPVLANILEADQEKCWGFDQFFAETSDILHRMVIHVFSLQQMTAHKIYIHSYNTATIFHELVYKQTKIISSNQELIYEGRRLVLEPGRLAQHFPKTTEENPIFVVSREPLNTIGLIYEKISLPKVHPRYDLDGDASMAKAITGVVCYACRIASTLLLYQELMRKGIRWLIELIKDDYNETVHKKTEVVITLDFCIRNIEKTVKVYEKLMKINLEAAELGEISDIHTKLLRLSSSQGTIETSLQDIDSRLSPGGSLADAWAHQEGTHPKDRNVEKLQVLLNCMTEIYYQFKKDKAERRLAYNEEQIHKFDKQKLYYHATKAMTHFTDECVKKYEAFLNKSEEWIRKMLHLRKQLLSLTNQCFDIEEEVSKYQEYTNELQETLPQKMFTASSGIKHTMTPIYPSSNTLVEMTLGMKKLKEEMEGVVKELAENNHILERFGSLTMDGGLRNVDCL
In short: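 HEK293 cells grown in DMEM with 10% FBS at 37 °C, 5% CO2. NanoBRET assay run in dose–response per manufacturer's protocol with tracer K-5 at 0.5 μM. SEM calculated for assays run more than once.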

[5] = molecular target: T4, Myosin light chain kinase 2, skeletal/cardiac muscle (Homo sapiens, UniProt Q9H1R3); assay: Inhibition of full length recombinant human MYLK2 using KKLNRTLSFAEPG as substrate incubated for 40 mins in presence of [gamma-33P-ATP] by radiometric scintillation assay
In short: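 Eurofins radiometric enzymatic assay with ATP at Km for each kinase. IC50 was derived from a 9-point dose–response curve run in duplicate.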

[6] = molecular target: T4, Myosin light chain kinase 2, skeletal/cardiac muscle; assay: Inhibition of NanoLuc-fused MYLK2 (unknown origin) expressed in HEK293 cells incubated for 2 hrs by NanoBRET assay; type: cell-based
In short: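 Cellular NanoBRET target-engagement assays were run by Carna Biosciences to the manufacturer's protocol. Dose–response was in singlicate, with compounds tested at concentrations up to 10 μM.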

[7] = Kinetic solubility of compound in PBS at pH 7.4 incubated for 24 hrs by chemiluminscent nitrogen detection method; type: physicochemical; conditions: buffer, pH 7.4, 24 h
In short: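 Filtrates were quantified by total chemiluminescent nitrogen determination against a calibration curve, with correction for background nitrogen from DMSO and medium.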

[8] = Effective permeability in PBS at 7.4 incubated for 5 hrs by PAMPA analysis; type: ADME; conditions: pH 7.4, 5 h
In short: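 PAMPA: DMSO stocks were diluted in PBS pH 7.4 and placed in the donor compartment, with PBS pH 7.4 in the acceptor, for 5 h. Both compartments were quantified by CLND against a calibration curve, with background nitrogen correction. Effective permeability was calculated from donor and acceptor concentrations using measured rather than assumed solubility.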

[9] = molecular target: T5, Serine/threonine-protein kinase 17B (Homo sapiens) (UniProt O94768); assay: Inhibition of full length recombinant human DRAK2 using KKRPQRRYSNVF as substrate at 1 uM incubated for 120 mins in presence of [gamma-33P-ATP] by radiometric scintillation assay relative to control
T5 sequence (whole entry): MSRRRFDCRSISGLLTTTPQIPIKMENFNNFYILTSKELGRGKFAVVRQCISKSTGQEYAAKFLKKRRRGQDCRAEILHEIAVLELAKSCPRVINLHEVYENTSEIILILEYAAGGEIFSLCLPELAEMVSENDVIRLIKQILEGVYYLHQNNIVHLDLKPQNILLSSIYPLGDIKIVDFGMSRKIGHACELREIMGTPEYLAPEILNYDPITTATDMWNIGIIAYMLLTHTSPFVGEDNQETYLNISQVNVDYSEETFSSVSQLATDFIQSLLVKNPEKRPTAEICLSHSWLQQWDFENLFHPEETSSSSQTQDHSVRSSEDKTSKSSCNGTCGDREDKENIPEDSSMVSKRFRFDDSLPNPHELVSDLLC
In short: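 Eurofins radiometric kinase assay with ATP at Km for each kinase. Compound was tested at a single 1 μM concentration in duplicate, and the result is reported as percent of control.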

T4 sequence (Q9H1R3 whole entry): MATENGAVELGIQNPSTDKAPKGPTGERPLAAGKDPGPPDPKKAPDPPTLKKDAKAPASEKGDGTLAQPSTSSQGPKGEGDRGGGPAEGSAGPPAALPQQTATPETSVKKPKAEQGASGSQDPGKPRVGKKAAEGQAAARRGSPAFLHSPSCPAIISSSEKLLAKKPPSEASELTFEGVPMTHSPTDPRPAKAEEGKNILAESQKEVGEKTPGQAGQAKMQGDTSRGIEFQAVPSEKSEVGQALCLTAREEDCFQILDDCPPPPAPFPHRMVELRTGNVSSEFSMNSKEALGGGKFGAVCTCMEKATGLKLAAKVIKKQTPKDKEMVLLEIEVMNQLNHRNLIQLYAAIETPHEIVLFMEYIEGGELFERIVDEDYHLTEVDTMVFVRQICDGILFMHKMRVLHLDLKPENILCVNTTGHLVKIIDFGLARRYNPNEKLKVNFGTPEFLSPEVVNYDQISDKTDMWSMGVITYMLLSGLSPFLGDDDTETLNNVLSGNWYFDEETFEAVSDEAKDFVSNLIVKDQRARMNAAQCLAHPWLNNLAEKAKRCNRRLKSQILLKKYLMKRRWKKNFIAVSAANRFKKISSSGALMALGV
Chain of MAP/microtubule affinity-regulating kinase 3 (P27448 whole entry, the tested form may be a part): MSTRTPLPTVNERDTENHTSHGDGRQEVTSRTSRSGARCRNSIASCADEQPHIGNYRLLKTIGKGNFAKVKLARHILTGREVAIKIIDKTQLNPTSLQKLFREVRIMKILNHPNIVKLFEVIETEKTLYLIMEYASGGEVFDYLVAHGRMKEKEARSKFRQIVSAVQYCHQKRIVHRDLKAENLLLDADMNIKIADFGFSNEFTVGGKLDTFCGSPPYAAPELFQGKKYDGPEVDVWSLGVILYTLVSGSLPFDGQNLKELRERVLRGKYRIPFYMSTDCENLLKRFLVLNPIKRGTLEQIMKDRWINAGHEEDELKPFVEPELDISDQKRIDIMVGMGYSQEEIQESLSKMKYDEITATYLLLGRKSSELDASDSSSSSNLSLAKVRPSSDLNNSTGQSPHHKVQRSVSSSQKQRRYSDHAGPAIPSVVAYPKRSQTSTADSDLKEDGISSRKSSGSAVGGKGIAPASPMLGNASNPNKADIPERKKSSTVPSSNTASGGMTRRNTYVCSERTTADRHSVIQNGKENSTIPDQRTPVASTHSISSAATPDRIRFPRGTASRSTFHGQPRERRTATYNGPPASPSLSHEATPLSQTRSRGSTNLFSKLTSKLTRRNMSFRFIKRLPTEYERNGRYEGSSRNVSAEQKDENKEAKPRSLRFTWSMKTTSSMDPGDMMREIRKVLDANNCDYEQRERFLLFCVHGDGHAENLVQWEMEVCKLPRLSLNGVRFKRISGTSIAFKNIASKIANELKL

IC50 [1]: > 10 µM | IC50 [2]: > 10 µM | IC50 [3]: > 10 µM | IC50 [4]: > 10 µM | IC50 [5]: 0.479 µM | IC50 [6]: 3.67 µM | Kinetic solubility [7]: 177 µM | Peff [8]: 6.23 10^-8cm/s | % control [9]: 91%
Structure (SMILES): Cc1nn(CC(F)(F)F)cc1Nc1nccc(NCCc2cnc[nH]2)n1
